Paper PMC3076219 (European journal of immunology, 2009)
“And” between values parts separate entries of the source, which are not always exact repeats. Identical values can stand only once.

Tests used:
monocytes [1] = test: Calcium mobilization in monocytes; format: cell-based, human
Summary of the method: (§1)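 Peripheral blood monocytes (kit-isolated from PBMC, CD14-checked) or THP-1 cells at 10^7/mL were loaded with 5 µM Indo-1-AM for 7 min at 37 °C, then held 10 min at RT and washed in cold PBS. Cells were run at 2×10^6/mL in KRP (PBS, 1.5 mM CaCl2, 1.5 mM MgSO4). After baseline they got a first stimulus, then a second. Flow cytometry used 351 nm excitation and the 405:485 nm ratio, gating live cells. Three independent experiments.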

neutrophils [2] = conditions: ref [15], cited from earlier work
P2X7 = conditions: LL-37; ref [14]; cited from earlier work
CXCR2 [3] = test: Total CXCR2 protein in neutrophils, western blot; format: cell-based, human; conditions: LL-37 treated neutrophils, Supporting Information Fig. 6B
macrophages = conditions: including chemokines and their receptors; ref [6]; cited from earlier work
neutrophils [4] = test: Toxicity to neutrophils; format: cell-based, human
CXCR1 [5] = test: CXCR1 surface expression on neutrophils, flow cytometry; format: cell-based, human
Summary of the method: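 Human blood neutrophils were isolated by dextran sedimentation and Ficoll (>95% CD16+) and held at 5×10^6/mL in RPMI 1640 with 1% FBS. They were treated 3h with a dose series (test peptide 1–10 µM; chemokines 1, 5, 10, 50 nM) or with 5 µM for 0.5–3h. Cells were blocked in 10% human serum and stained with anti-CXCR1-APC/anti-CXCR2-FITC or anti-P2X7-FITC, plus anti-CD16. Read-out was flow cytometry GMFI.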

neutrophils [6] = test: Calcium mobilization of neutrophils; format: cell-based, human
immature dendritic cells = conditions: differentiated from monocytes; ref [9]; cited from earlier work
[7] = system: CXCR2 transfected HEK293 cells; test: Secondary necrosis of CXCR2 transfected HEK293 cells; format: cell-based; conditions: Supporting information Fig. 4
neutrophils [8] = test: Cross-desensitization of calcium mobilization of neutrophils; format: cell-based, human
CXCR1 [9] = test: Confocal analysis of CXCR1 internalization in neutrophils; format: cell-based, human; conditions: LL-37 5 µM or CXCL8 50 nM, 1 h, 37°C; Fig. 8
Summary of the method: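 Neutrophils came from citrated donor blood by dextran sedimentation and Ficoll gradient. […] Cells were fixed in 2% paraformaldehyde, permeabilised with saponin and blocked with human serum. Anti-CXCR1 or anti-CXCR2 mAb (4°C), then Alexa 488 anti-mouse IgG, DAPI mount, confocal imaging; three independent experiments.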

[10] = system: CXCR1 transfected HEK293 cells; test: Secondary necrosis of CXCR1 transfected HEK293 cells; format: cell-based; conditions: Supporting information Fig. 4
[11] = cited from earlier work
CXCR2 [12] = test: CXCR2 surface expression on monocytes; format: cell-based, human; conditions: Supporting information Fig. 2
THP-1 cells [13] = test: Migration of THP-1 cells, 24-well Transwell; format: cell-based; conditions: LL-37 5 µM, CXCL1 50 nM, WKYMVm 5 µM, ATP 50 µM, BzATP 50 µM; 2 h, 37°C; Fig. 7E
Summary of the method: (§2)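 CFSE-labelled monocytes or THP-1 cells (5 µM, 5 min RT) at 2×10^6/mL in phenol-red-free RPMI 1640 with 1% FBS went in the Transwell upper chamber (3-µm pores). Stimuli in the lower chamber included CXCL1 50 nM, WKYMVm 5 µM and ATP/BzATP 50 µM. Cells were used with or without 20 min preincubation with 10 µM CXCR2 antagonist. Incubation at 37 °C lasted 90 min for monocytes and 2 h for THP-1. Lower-well cells were read at 495 nm against a standard curve, in quadruplicate.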

CXCR2 [14] = conditions: LL-37 treated neutrophils; ref [15]; cited from earlier work
monocytes [15] = test: Migration of monocytes, 24-well Transwell; format: cell-based, human; conditions: LL-37 5 µM, CXCL1 50 nM, WKYMVm 5 µM, ATP 50 µM, BzATP 50 µM; 90 min, 37°C; Fig. 7F
Summary of the method: as §2

CD4+ T cells = conditions: ref [3], [9], [10]; cited from earlier work
THP-1 cells [16] = test: Calcium mobilization in THP-1 cells; format: cell-based; conditions: Fig. 7C
Summary of the method: as §1

[17] = system: 125I-CXCL8 specific binding sites on neutrophils (CXCR1/2); test: Competition with 125I-CXCL8 for binding to neutrophils; parameters: species or system human; conditions: 1.25 nM 125I-CXCL8, 2h on ice, triplicate, dose-dependent, Fig. 5B
CXCR1 [18] = test: Calcium mobilization in HEK293/CXCR1 cells; format: cell-based, human; conditions: Indo-1; Fig. 7A-B
Summary of the method: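 CXCR1-transfected HEK293 cells were loaded with 5 µM Indo-1-AM in 5 µM pluronic F-127/PBS for 30 min at RT. They were washed in cold PBS, spun at 200 × g for 10 min at 4 °C and suspended in PBS with calcium and magnesium. Stimulation followed baseline recording. Flow cytometric [Ca2+]i was read as the 405:485 nm emission ratio with 351 nm excitation. Three independent experiments.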

neutrophils [19] = conditions: LL-37; ref [15]; cited from earlier work
mast cells = conditions: ref [3], [9], [10]; cited from earlier work

Substance: LL-37: ~4.5 kD active α-helical peptide, C-terminal domain of human cathelicidin hCAP18
- return of Ca2+ response to baseline, monocytes (monocytes [1]; LL-37, Fig. 7D): returns to baseline for THP-1 cells, but not for neutrophils and monocytes
- cross-block of ATP stimulated calcium mobilization in monocytes (monocytes [1]; LL-37 first, then ATP, Fig. 7D): neither ATP nor WKYMVm cross-block LL-37 stimulated calcium mobilization and vice versa
- cross-block of WKYMVm stimulated calcium mobilization in monocytes (monocytes [1]; LL-37 first, then WKYMVm, Fig. 7D): neither ATP nor WKYMVm cross-block LL-37 stimulated calcium mobilization and vice versa
- calcium mobilization in monocytes (monocytes [1]; LL-37 stimulated): stimulates calcium mobilization
- cytotoxicity (neutrophils [2]; LL-37 10 µM): general cytotoxicity is observed at this dosage
- toxic effect on freshly isolated neutrophils (neutrophils [2]; annexin V negative): no toxic effect
- IL-1β processing and release from monocytes (P2X7): induce IL-1β processing and release from monocytes
- total CXCR2 protein level (CXCR2 [3]): no changes in total amounts
- number of genes with stimulated expression by macrophages (macrophages): over 40 genes
- cell membrane permeability (neutrophils [4]; > 10 µM LL-37, 125I-CXCL8 enters cells non-specifically): can cause cell membrane permeability
- concentration with toxic activity on neutrophils (neutrophils [4]; in 125I-CXCL8 binding study): > 10 µM and 10 µM
- CXCR1 surface expression, time course (CXCR1 [5]; LL-37 5 µM, 0.5-3h, Fig. 1C): not affected by LL-37 treatment
- CXCR1 down-regulation at 10 µM (CXCR1 [5]; LL-37 10 µM, 3h): does not down-regulate CXCR1
- [Ca2+]i pattern, dose response (neutrophils [6]; LL-37 1 µM, 2.5 µM, 5 µM, 10 µM, Indo-1, Fig. 3A): a rapid rise followed by a slightly declining plateau region
- [Ca2+]i duration (neutrophils [6]; LL-37, 600s recording time, Fig. 3A): sustained calcium mobilization over the 600s recording time
- return of Ca2+ response to baseline, neutrophils (neutrophils [6]; LL-37, Fig 3A): returns to baseline for THP-1 cells, but not for neutrophils and monocytes
- calcium flux response in the absence of extracellular Ca2+ (neutrophils [6]; PBS without calcium and magnesium, LL-37 5 µM, WKYMVm 5 µM, ATP 5 µM, Fig. 3C): only the WKYMVm peptide is capable of generating a calcium flux response
- migration of immature dendritic cells (immature dendritic cells): but not immature dendritic cells
- generation of secondary necrotic cells, HEK293/CXCR2 [7]: generation of secondary necrotic cells
- cross-desensitization of ATP response by LL-37 (neutrophils [8]; LL-37 first, then ATP, Supporting information Fig. 3A-B): unable to block calcium mobilization stimulated by LL-37 in neutrophils, and vice versa
- cross-desensitization of response to fMLF by LL-37, CXCL7, CXCL1 (neutrophils [8]; data not shown): do not cross-sensitize fMLF stimulation
- CXCR1 translocation (internalization) (CXCR1 [9]): translocation of CXCR2 but not CXCR1 to the cytoplasmic granules
- generation of secondary necrotic cells, HEK293/CXCR1 [10]: generation of secondary necrotic cells
- wound neovascularization ([11]; ref [7]): promotes wound neovascularization
- re-epithelialization of healing skin ([11]; ref [8]): re-epithelialization of healing skin
- CXCR2 down-regulation on monocytes (CXCR2 [12]): down-regulate CXCR2
- stimulation of migration of THP-1 cells (THP-1 cells [13]): but not THP-1 cells
- down-regulation among 21 cell surface markers (CXCR2 [14]): only CXCR2 was specifically down-regulated
- stimulation of migration of monocytes (monocytes [15]): able to stimulate migration in monocytes
- migration of CD4+ T cells (CD4+ T cells): migration of human peripheral monocytes, neutrophils, CD4+ T cells
- calcium signal in THP-1 cells (THP-1 cells [16]): robust calcium signal
- return of Ca2+ response to baseline, THP-1 (THP-1 cells [16]; LL-37): returns to baseline for THP-1 cells
- block of ATP induced calcium mobilization by LL-37 (THP-1 cells [16]; THP-1): able to partially block
- maximum competition of 125I-CXCL8 binding ([17]; 2×10^6 cells): around 50%
- displacement of 125I-CXCL8 [17]: partly displace
- calcium mobilization in CXCR1 transfected HEK293 cells (CXCR1 [18]): only CXCL8 gave a response
- ATP release (neutrophils [19]): induces ATP release from neutrophils
- migration of mast cells (mast cells): migration of human peripheral monocytes, neutrophils, CD4+ T cells, and mast cells
